# ChEMBL document CHEMBL5724801, “EUbOPEN Chemogenomics Library - Multiplex” (2024)
# Values joined by “and” are separate entries in the source; they are usually repeats but may differ in a detail not shown here. Equal entries are not always repeated.
# Columns and labels:
# Format in all cases: toxicity, cell-based
# [1] = test system: U2OS; assay: Multiplex assay against U2OS; settings: human
# In short: (§1)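 With compound added, live cells were imaged on a CQ1 microscope at 37°C and 5% CO2; staining with Hoechst33342, BioTracker Green Microtubule Cytoskeleton Dye, MitoTracker Red and Annexin V Alexa Fluor 680 had been done at seeding. The CellPathfinder machine-learning gating scheme split cells into Hoechst high-intensity objects or normal cells, normal cells into healthy, pyknosed or fragmented nuclei, and pyknosed cells into mitotic or apoptotic. The tubulin, mitochondrial-mass and membrane-permeability phenotypes are per cents of healthy-nucleus cells.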
# [2] = test system: Fibroblast; assay: Multiplex assay against human fibroblast; in short: as §1
# [3] = test system: HEK-293T; assay: Multiplex assay against HEK293T; settings: human; in short: as §1
# [4] = 12 h, 1 µM, compound concentration 1 uM
# [5] = 12 h, 10 µM, compound concentration 10 uM
# [6] = 24 h, 1 µM, compound concentration 1 uM
# [7] = 24 h, 10 µM, compound concentration 10 uM
# [8] = 48 h, 1 µM, compound concentration 1 uM
# [9] = 48 h, 10 µM, compound concentration 10 uM
smiles,measurement,setting,value
C[C@H]1[C@H]2CC[C@H]3[C@@H]4CC=C5C[C@@H](N(C)C)CC[C@]5(C)[C@H]4CC[C@]23CN1C [CONESSINE],Population Apoptotic (%),[1]; [4],80% and 58%
same,Population Fragmented Nuclei (%),[1]; [4],23% and 16%
same,Population Healthy Nuclei (%),[1]; [4],70% and 73%
same,Population Hoechst High Intensity Objects (%),[1]; [4],2% and 1%
same,Population Membrane Permeable-Phenotype (%),[1]; [4],5%
same,Population Mitochondria Different-Phenotype (%),[1]; [4],1% and 2%
same,Population Mitotic Cells (%),[1]; [4],20% and 41%
same,Population Normal (%),[1]; [4],97% and 98%
same,Population Pyknosed Nuclei (%),[1]; [4],6% and 9%
same,Population Tubulin-Different-Phenotype (%),[1]; [4],2% and 3%
same,Total Cell Count,[1]; [4],248 and 124
same,Population Apoptotic (%),[1]; [5],55% and 100%
same,Population Fragmented Nuclei (%),[1]; [5],19% and 17%
same,Population Healthy Nuclei (%),[1]; [5],71% and 68%
same,Population Hoechst High Intensity Objects (%),[1]; [5],2% and 0%
same,Population Membrane Permeable-Phenotype (%),[1]; [5],5% and 8%
same,Population Mitochondria Different-Phenotype (%),[1]; [5],0% and 5%
same,Population Normal (%),[1]; [5],97% and 99%
same,Population Pyknosed Nuclei (%),[1]; [5],8% and 13%
same,Population Tubulin-Different-Phenotype (%),[1]; [5],1% and 6%
same,Total Cell Count,[1]; [5],237 and 107
same,Population Apoptotic (%),[1]; [6],90% and 100%
same,Population Fragmented Nuclei (%),[1]; [6],18% and 11%
same,Population Healthy Nuclei (%),[1]; [6],74% and 81%
same,Population Hoechst High Intensity Objects (%),[1]; [6],2% and 1%
same,Population Membrane Permeable-Phenotype (%),[1]; [6],6% and 8%
same,Population Mitochondria Different-Phenotype (%),[1]; [6],1% and 5%
same,Population Mitotic Cells (%),[1]; [6],9% and 0%
same,Population Normal (%),[1]; [6],97% and 98%
same,Population Pyknosed Nuclei (%),[1]; [6],7%
same,Population Tubulin-Different-Phenotype (%),[1]; [6],3% and 7%
same,Total Cell Count,[1]; [6],307 and 153
same,Population Apoptotic (%),[1]; [7],65% and 100%
same,Population Fragmented Nuclei (%),[1]; [7],20% and 19%
same,Population Healthy Nuclei (%),[1]; [7],71%
same,Population Hoechst High Intensity Objects (%),[1]; [7],2% and 4%
same,Population Membrane Permeable-Phenotype (%),[1]; [7],2% and 10%
same,Population Mitochondria Different-Phenotype (%),[1]; [7],0% and 4%
same,Population Normal (%),[1]; [7],97% and 95%
same,Population Pyknosed Nuclei (%),[1]; [7],7% and 8%
same,Population Tubulin-Different-Phenotype (%),[1]; [7],1% and 9%
same,Total Cell Count,[1]; [7],265 and 134
same,Population Apoptotic (%),[1]; [8],83% and 86%
same,Population Fragmented Nuclei (%),[1]; [8],16%
same,Population Healthy Nuclei (%),[1]; [8],79% and 73%
same,Population Hoechst High Intensity Objects (%),[1]; [8],2%
same,Population Membrane Permeable-Phenotype (%),[1]; [8],4%
same,Population Mitochondria Different-Phenotype (%),[1]; [8],2% and 0%
same,Population Mitotic Cells (%),[1]; [8],16% and 13%
same,Population Normal (%),[1]; [8],97%
same,Population Pyknosed Nuclei (%),[1]; [8],4% and 9%
same,Population Tubulin-Different-Phenotype (%),[1]; [8],1% and 2%
same,Total Cell Count,[1]; [8],430 and 227
same,Population Apoptotic (%),[1]; [9],89% and 85%
same,Population Fragmented Nuclei (%),[1]; [9],19% and 15%
same,Population Healthy Nuclei (%),[1]; [9],73% and 72%
same,Population Hoechst High Intensity Objects (%),[1]; [9],1% and 6%
same,Population Membrane Permeable-Phenotype (%),[1]; [9],4% and 9%
same,Population Mitochondria Different-Phenotype (%),[1]; [9],2% and 5%
same,Population Mitotic Cells (%),[1]; [9],10% and 15%
same,Population Normal (%),[1]; [9],98% and 93%
same,Population Pyknosed Nuclei (%),[1]; [9],7% and 12%
same,Population Tubulin-Different-Phenotype (%),[1]; [9],3% and 6%
same,Total Cell Count,[1]; [9],370 and 175
same,Population Apoptotic (%),[2]; [4],45% and 29%
same,Population Fragmented Nuclei (%),[2]; [4],15% and 33%
same,Population Healthy Nuclei (%),[2]; [4],73% and 41%
same,Population Hoechst High Intensity Objects (%),[2]; [4],1% and 2%
same,Population Membrane Permeable-Phenotype (%),[2]; [4],0% and 7%
same,Population Mitochondria Different-Phenotype (%),[2]; [4],8% and 2%
same,Population Mitotic Cells (%),[2]; [4],55% and 70%
same,Population Normal (%),[2]; [4],98% and 97%
same,Population Pyknosed Nuclei (%),[2]; [4],11% and 24%
same,Population Tubulin-Different-Phenotype (%),[2]; [4],19% and 46%
same,Total Cell Count,[2]; [4],174 and 101
same,Population Apoptotic (%),[2]; [5],37% and 43%
same,Population Fragmented Nuclei (%),[2]; [5],26%
same,Population Healthy Nuclei (%),[2]; [5],60% and 45%
same,Population Hoechst High Intensity Objects (%),[2]; [5],3%
same,Population Membrane Permeable-Phenotype (%),[2]; [5],5% and 8%
same,Population Mitochondria Different-Phenotype (%),[2]; [5],10% and 4%
same,Population Mitotic Cells (%),[2]; [5],62% and 56%
same,Population Normal (%),[2]; [5],96%
same,Population Pyknosed Nuclei (%),[2]; [5],13% and 28%
same,Population Tubulin-Different-Phenotype (%),[2]; [5],32% and 58%
same,Total Cell Count,[2]; [5],189 and 110
same,Population Apoptotic (%),[2]; [6],43% and 40%
same,Population Fragmented Nuclei (%),[2]; [6],13% and 27%
same,Population Healthy Nuclei (%),[2]; [6],73% and 48%
same,Population Hoechst High Intensity Objects (%),[2]; [6],2% and 4%
same,Population Mitochondria Different-Phenotype (%),[2]; [6],4% and 6%
same,Population Mitotic Cells (%),[2]; [6],56% and 59%
same,Population Normal (%),[2]; [6],97% and 95%
same,Population Pyknosed Nuclei (%),[2]; [6],13% and 24%
same,Population Tubulin-Different-Phenotype (%),[2]; [6],22% and 61%
same,Total Cell Count,[2]; [6],175 and 95
same,Population Apoptotic (%),[2]; [7],64% and 36%
same,Population Fragmented Nuclei (%),[2]; [7],28%
same,Population Healthy Nuclei (%),[2]; [7],61% and 39%
same,Population Hoechst High Intensity Objects (%),[2]; [7],3% and 2%
same,Population Membrane Permeable-Phenotype (%),[2]; [7],1% and 7%
same,Population Mitochondria Different-Phenotype (%),[2]; [7],7%
same,Population Mitotic Cells (%),[2]; [7],35% and 63%
same,Population Normal (%),[2]; [7],96% and 97%
same,Population Tubulin-Different-Phenotype (%),[2]; [7],27% and 60%
same,Total Cell Count,[2]; [7],190 and 106
same,Population Apoptotic (%),[2]; [8],50% and 47%
same,Population Fragmented Nuclei (%),[2]; [8],17% and 37%
same,Population Healthy Nuclei (%),[2]; [8],73% and 45%
same,Population Hoechst High Intensity Objects (%),[2]; [8],5% and 0%
same,Population Membrane Permeable-Phenotype (%),[2]; [8],0% and 17%
same,Population Mitochondria Different-Phenotype (%),[2]; [8],3% and 8%
same,Population Mitotic Cells (%),[2]; [8],50% and 52%
same,Population Normal (%),[2]; [8],94% and 99%
same,Population Pyknosed Nuclei (%),[2]; [8],9% and 16%
same,Population Tubulin-Different-Phenotype (%),[2]; [8],27% and 63%
same,Total Cell Count,[2]; [8],178 and 104
same,Population Apoptotic (%),[2]; [9],66% and 27%
same,Population Fragmented Nuclei (%),[2]; [9],26% and 29%
same,Population Healthy Nuclei (%),[2]; [9],62% and 48%
same,Population Hoechst High Intensity Objects (%),[2]; [9],6% and 2%
same,Population Membrane Permeable-Phenotype (%),[2]; [9],0% and 8%
same,Population Mitochondria Different-Phenotype (%),[2]; [9],4% and 6%
same,Population Mitotic Cells (%),[2]; [9],33% and 72%
same,Population Normal (%),[2]; [9],93% and 97%
same,Population Pyknosed Nuclei (%),[2]; [9],10% and 22%
same,Population Tubulin-Different-Phenotype (%),[2]; [9],25% and 62%
same,Total Cell Count,[2]; [9],190 and 102
same,Population Apoptotic (%),[3]; [4],35% and 48%
same,Population Fragmented Nuclei (%),[3]; [4],5% and 4%
same,Population Healthy Nuclei (%),[3]; [4],78% and 85%
same,Population Hoechst High Intensity Objects (%),[3]; [4],6% and 8%
same,Population Membrane Permeable-Phenotype (%),[3]; [4],0%
same,Population Mitochondria Different-Phenotype (%),[3]; [4],39% and 58%
same,Population Mitotic Cells (%),[3]; [4],65% and 51%
same,Population Normal (%),[3]; [4],93% and 91%
same,Population Pyknosed Nuclei (%),[3]; [4],16% and 10%
same,Population Tubulin-Different-Phenotype (%),[3]; [4],26% and 22%
same,Total Cell Count,[3]; [4],400 and 356
same,Population Apoptotic (%),[3]; [5],35% and 59%
same,Population Fragmented Nuclei (%),[3]; [5],6% and 7%
same,Population Healthy Nuclei (%),[3]; [5],77% and 78%
same,Population Hoechst High Intensity Objects (%),[3]; [5],6% and 9%
same,Population Membrane Permeable-Phenotype (%),[3]; [5],1% and 0%
same,Population Mitochondria Different-Phenotype (%),[3]; [5],56% and 62%
same,Population Mitotic Cells (%),[3]; [5],65% and 40%
same,Population Normal (%),[3]; [5],93% and 90%
same,Population Pyknosed Nuclei (%),[3]; [5],15% and 14%
same,Population Tubulin-Different-Phenotype (%),[3]; [5],38% and 30%
same,Total Cell Count,[3]; [5],419 and 384
same,Population Apoptotic (%),[3]; [6],26% and 25%
same,Population Fragmented Nuclei (%),[3]; [6],9% and 8%
same,Population Healthy Nuclei (%),[3]; [6],80% and 81%
same,Population Hoechst High Intensity Objects (%),[3]; [6],5% and 4%
same,Population Membrane Permeable-Phenotype (%),[3]; [6],1% and 0%
same,Population Mitochondria Different-Phenotype (%),[3]; [6],22% and 34%
same,Population Mitotic Cells (%),[3]; [6],73% and 75%
same,Population Normal (%),[3]; [6],94% and 95%
same,Population Pyknosed Nuclei (%),[3]; [6],10%
same,Population Tubulin-Different-Phenotype (%),[3]; [6],17% and 16%
same,Total Cell Count,[3]; [6],514 and 484
same,Population Apoptotic (%),[3]; [7],27% and 47%
same,Population Fragmented Nuclei (%),[3]; [7],9%
same,Population Healthy Nuclei (%),[3]; [7],79% and 82%
same,Population Hoechst High Intensity Objects (%),[3]; [7],6% and 9%
same,Population Membrane Permeable-Phenotype (%),[3]; [7],1% and 0%
same,Population Mitochondria Different-Phenotype (%),[3]; [7],38% and 43%
same,Population Mitotic Cells (%),[3]; [7],72% and 52%
same,Population Normal (%),[3]; [7],93% and 90%
same,Population Pyknosed Nuclei (%),[3]; [7],11% and 7%
same,Population Tubulin-Different-Phenotype (%),[3]; [7],28% and 24%
same,Total Cell Count,[3]; [7],572 and 474
same,Population Apoptotic (%),[3]; [8],30% and 36%
same,Population Fragmented Nuclei (%),[3]; [8],9% and 10%
same,Population Healthy Nuclei (%),[3]; [8],82% and 83%
same,Population Hoechst High Intensity Objects (%),[3]; [8],2% and 4%
same,Population Membrane Permeable-Phenotype (%),[3]; [8],1%
same,Population Mitochondria Different-Phenotype (%),[3]; [8],18% and 20%
same,Population Mitotic Cells (%),[3]; [8],69% and 63%
same,Population Normal (%),[3]; [8],97% and 95%
same,Population Pyknosed Nuclei (%),[3]; [8],7% and 5%
same,Population Tubulin-Different-Phenotype (%),[3]; [8],12% and 11%
same,Total Cell Count,[3]; [8],735 and 630
same,Population Apoptotic (%),[3]; [9],27% and 36%
same,Population Fragmented Nuclei (%),[3]; [9],14% and 10%
same,Population Healthy Nuclei (%),[3]; [9],78% and 81%
same,Population Hoechst High Intensity Objects (%),[3]; [9],4% and 5%
same,Population Membrane Permeable-Phenotype (%),[3]; [9],1% and 0%
same,Population Mitochondria Different-Phenotype (%),[3]; [9],23% and 32%
same,Population Mitotic Cells (%),[3]; [9],72% and 63%
same,Population Normal (%),[3]; [9],95% and 94%
same,Population Pyknosed Nuclei (%),[3]; [9],6% and 7%
same,Population Tubulin-Different-Phenotype (%),[3]; [9],15% and 17%
same,Total Cell Count,[3]; [9],767 and 618
